A selection: hits, their analogues and other compounds. The true share with any hit is near 2.4%.
DNA FID counter = displaces DNA intercalator in HCV helicase counter-screen. AID 1845. actives 0.17% (n = 290,000). DNA fluorescent intercalator displacement, fluorescence. inhibition, % at 7.9 µM; in the data active means inhibition above about 37%;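 further: 0% = vehicle and 100% = reference compound; higher means more ethidium bromide displaced from hairpin DNA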
TMEM16A act = mouse TMEM16A channel activation, primary screen | Q8BHY3 | HEK293 TMEM16A/YFP-H148Q/I152L, iodide quench fluorescence; active compounds read low | B-score at 10 µM | actives 0.3% (n = 340,000) | AID 623877;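 active means fluorescence-ratio B-score plate-corrected deviation score at least 3 library SD below zero, with starting fluorescence score within 5 deviations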;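 further: channel opened by trigger with iodide after compound preincubation; score built on the fluorescence ratio of max minus min over baseline; more negative score means more quench and so TMEM16A activation or potentiation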
Apaf-1 inh = inhibitors of human Apaf-1 apoptosome; reconstituted apoptosome caspase-3 activity, DEVD-Rh110 fluorescence; inhibition, % at 20 µM; actives 0.71% (n = 330,000); AID 489030; active means inhibition of at least 40% at 20 µM;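 further: plate controls were DMSO wells for no effect and DEVD-CHO caspase inhibitor wells for full effect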
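Material: biochemical Apaf-1 apoptosome reconstitution. Medium: Hepes buffer, pH 7.5. Also added: cytochrome c activation, bis-DEVD rhodamine 110 substrate. Timing: 30 min compound preincubation, 50 min activation, room temperature. Measured by: rhodamine 110 fluorescence at Ex 480/Em 540 nm.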
TMEM16A inh = blocks the mouse calcium-activated chloride channel TMEM16A | Q8BHY3 | HEK293 TMEM16A/YFP iodide influx fluorescence, ionomycin | normalized B-score (activity score, 25-100; higher = stronger inhibition) at 10 µM | actives 1.2% (n = 310,000);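 active means ratio plate-corrected score three or more library SD toward inhibition, starting fluorescence score within five deviations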;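 further: score derived from kinetic fluorescence span divided by baseline fluorescence per well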
UBC13 inh = blocks human UBC13 polyubiquitin chain formation; TR-FRET; inhibition, % at 20 µM; actives 0.47% (n = 330,000); P61088; in the data active means inhibition above about 45%, passing the limit was not always enough
Target sequence (P61088 whole entry, looked up): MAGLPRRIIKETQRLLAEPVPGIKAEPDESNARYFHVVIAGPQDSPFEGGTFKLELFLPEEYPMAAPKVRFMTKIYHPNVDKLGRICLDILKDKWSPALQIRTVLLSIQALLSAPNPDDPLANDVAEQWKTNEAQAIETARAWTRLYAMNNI
Active calls of the source: *; i = inactive; u = inconclusive; x = no result given.

SMILES	DNA FID counter	TMEM16A act	Apaf-1 inh	TMEM16A inh	UBC13 inh
CCCCn1ccnc1C(=O)c1cc(S(=O)(=O)N2CCOCC2)ccc1C	-34	i	-14	i	1
O=C(NCCc1ccccc1)c1ccc(NS(=O)(=O)c2ccc3[nH]c(=O)[nH]c3c2)cc1	x	i	1	i	-10
CC1=CC(=O)C(C(C)C)=C/C1=N/OS(=O)(=O)c1ccccc1	-9	-6.5*	-14	100*	-4
COc1cc(NCCCCCCCN)c2ncccc2c1	3	i	95*	i	-40
CCS(=O)(=O)N1CCN(S(=O)(=O)c2ccc(Cl)s2)CC1	-3	i	7	i	-6
Cc1cccc(NC(=O)COc2cccc3c2CCN(Cc2ccccc2)C3=O)c1C	-15	-6.5*	29	i	5
Cc1oncc1C(=O)N1CCCC(CO)(Cc2ccc(F)cc2F)C1 (configuration not stated)	-10	i	0	i	-1
Cc1ccc(CSCC(=O)Nc2ccccc2C(=O)O)cc1	-12	i	-4	i	-10
Cn1cnnc1SC1c2cccc3cccc(c23)C1NS(=O)(=O)c1ccc(Cl)cc1 (configuration not stated)	-35	i	15	i	-4
CCCCOc1ccc(C(=O)NN2C(=O)NC3(CCCCC3)C2=O)cc1OC	x	i	-3	i	5
CCCN(CCC)CCCNC(=S)Nc1ccc2nc(N3CCCC3)cc(C)c2c1	43*	i	-3	i	9
CCNC(=O)c1ccc2c(c1)C1C3CCC(C3)C1C(c1ccccc1)N2 (configuration not stated)	96*	-6.7*	8	i	-9
O=C(COC(=O)CC(c1ccccc1)c1ccccc1)Nc1ccc(F)c(F)c1	-7	x	7	100*	4
C/C(=N\NC(=O)c1ccc(Br)cc1)C1C(=O)c2ccccc2C1=O	-8	i	11	100*	-19
CC(C)Cn1c(CN2CCCCC2C)nc2c1c(=O)n(C)c(=O)n2C (configuration not stated)	-7	-8.2*	7	i	1
C/C(=N\NC(=O)C1CC1c1ccccc1)c1cccc([N+](=O)[O-])c1 (configuration not stated)	-2	i	-3	25*	2
CC(CCc1ccccc1)NCc1cccc2ccccc12 (configuration not stated)	19	i	0	i	8
CC(C)(Sc1ccc(CCN(CCCCC2CCCCC2)C(=O)NC2CCCCC2)cc1)C(=O)O	x	i	8	100*	-6
CCCS(=O)(=O)N1CCN(C2Cc3ccccc3C2)CC1	-4	-13*	-23	i	-1
Cc1ccc(C2CC(=O)C=C(O)C2)cc1 (configuration not stated)	-7	i	-1	100*	-8
O=C(NCCC1=CCCCC1)c1ccc(Cl)c(S(=O)(=O)N2CCOCC2)c1	-23	i	16	i	5
O=C(Nc1cccc(Cl)c1)N1CCN2C(=O)c3ccccc3C12c1ccccc1 (configuration not stated)	-21	i	10	25*	8
CCc1cc(C(=O)N2CCCC(C(=O)c3cccc4ccccc34)C2)n(C)n1 (configuration not stated)	-27	i	-12	25*	9
CCn1ncc(N(C)N)c(Cl)c1=O	-2	i	-6	i	0
CN(C(=O)COC(=O)CNC(=O)c1ccc(C(C)(C)C)cc1)c1c(N)n(Cc2ccccc2)c(=O)[nH]c1=O	x	i	5	i	0
SMILES	DNA FID counter	TMEM16A act	Apaf-1 inh	TMEM16A inh	UBC13 inh
Cc1ccc(NC(=O)CSc2nn(-c3ccc(Cl)cc3)c(=S)s2)cc1S(=O)(=O)N(C)C	-3	i	16	100*	-13
Cc1ccc(C)c(NC(=S)N2CCC(NC(=O)c3ccccc3)CC2)c1	-20	i	17	i	-1
COc1cccc(COc2cc3ccccc3nc2C)c1	-18	i	18	25*	2
CCN1C(=O)[C@H]2[C@@H](c3ccc(-c4ccc(C(C)=O)cc4)cc3)N3CCC[C@@]3(C(=O)OC)[C@H]2C1=O	x	i	20	i	-3
O=C1COc2ccc(N3C(=O)c4ccccc4C3=O)cc2N1	0	x	-5	i	13
CC1=C(C#N)C(=O)N(C2CCS(=O)(=O)C2)C(=O)/C1=C\c1ccco1 (configuration not stated)	-4	x	54*	i	u
Cc1nc2c3cc(Cl)ccc3n(CCN3CCCCC3)c2s1	39*	i	-4	i	3
C=CCN1C(=O)c2cccc3c(N4CCCCC4)ccc(c23)C1=O	0	i	-8	i	-18
O=C(NC1CCCCC1)c1sc(=S)n2c1[nH]c(=O)c1ccccc12	-4	i	6	100*	-12
Cc1cc(SCC(=O)Nc2cccc(S(=O)(=O)NC3=NCCCCC3)c2)nc2ccccc12	-42	-5.4*	4	i	18
CC1=C([N+](=O)[O-])C(c2cccc(Br)c2)C2=C(N1)c1ccccc1C2=O (configuration not stated)	9	i	-2	100*	-32
CCC1=C(OC(=O)N(CC)CC)N2C(=O)OC(=NCCOC)[C@]2(Cc2ccccc2)[C@H]2C1=CC[C@H]1C(=O)N(CC(=O)OC)C(=O)[C@H]12	x	i	22	25*	-2
c1ccc(CN2CCC(Nc3nc(-c4cccs4)nc4ccccc34)CC2)cc1	59*	i	21	i	25
O=C(CSc1nc2ccccc2c(=O)n1Cc1ccco1)c1ccccc1	-8	i	-8	i	12
COCCN(C(=O)COC(=O)/C=C/c1ccc(SC)cc1)c1c(N)n(Cc2ccccc2)c(=O)[nH]c1=O	x	i	x	x	x
Cc1ccc(-c2nc(NCCN(C)C)c3ccccc3n2)cc1	71*	i	7	i	1
Cc1ccc(CSCCNC(=O)c2ccc(Cl)c(S(=O)(=O)N3CCOCC3)c2)cc1	-24	i	13	25*	8
O=C(COc1cc(F)ccc1[N+](=O)[O-])Nc1cccc(S(=O)(=O)NC2=NCCC2)c1	x	i	10	x	-7
COCCNC(=O)c1ccc(CN2CCC(Cc3ccccc3)CC2)cc1	6	i	1	i	3
CC1CCN(C(=O)C2CCN(CC(C)c3ccccc3)CC2)CC1 (configuration not stated)	2	i	-9	25*	0
Cc1ccccc1Nc1nc(Nc2ccccc2C)nc(SC2=NCCS2)n1	-9	i	-6	25*	-10
C/C(=N\NC(=O)c1c(Cl)c(C)nn1C)c1ccc(NC(=O)c2ccncc2)cc1	-10	i	-2	i	17

Screening data: PubChem, several laboratories
